One test deals with T1, Progesterone receptor (Homo sapiens, UniProt P06401).
T1 sequence (P06401 whole entry): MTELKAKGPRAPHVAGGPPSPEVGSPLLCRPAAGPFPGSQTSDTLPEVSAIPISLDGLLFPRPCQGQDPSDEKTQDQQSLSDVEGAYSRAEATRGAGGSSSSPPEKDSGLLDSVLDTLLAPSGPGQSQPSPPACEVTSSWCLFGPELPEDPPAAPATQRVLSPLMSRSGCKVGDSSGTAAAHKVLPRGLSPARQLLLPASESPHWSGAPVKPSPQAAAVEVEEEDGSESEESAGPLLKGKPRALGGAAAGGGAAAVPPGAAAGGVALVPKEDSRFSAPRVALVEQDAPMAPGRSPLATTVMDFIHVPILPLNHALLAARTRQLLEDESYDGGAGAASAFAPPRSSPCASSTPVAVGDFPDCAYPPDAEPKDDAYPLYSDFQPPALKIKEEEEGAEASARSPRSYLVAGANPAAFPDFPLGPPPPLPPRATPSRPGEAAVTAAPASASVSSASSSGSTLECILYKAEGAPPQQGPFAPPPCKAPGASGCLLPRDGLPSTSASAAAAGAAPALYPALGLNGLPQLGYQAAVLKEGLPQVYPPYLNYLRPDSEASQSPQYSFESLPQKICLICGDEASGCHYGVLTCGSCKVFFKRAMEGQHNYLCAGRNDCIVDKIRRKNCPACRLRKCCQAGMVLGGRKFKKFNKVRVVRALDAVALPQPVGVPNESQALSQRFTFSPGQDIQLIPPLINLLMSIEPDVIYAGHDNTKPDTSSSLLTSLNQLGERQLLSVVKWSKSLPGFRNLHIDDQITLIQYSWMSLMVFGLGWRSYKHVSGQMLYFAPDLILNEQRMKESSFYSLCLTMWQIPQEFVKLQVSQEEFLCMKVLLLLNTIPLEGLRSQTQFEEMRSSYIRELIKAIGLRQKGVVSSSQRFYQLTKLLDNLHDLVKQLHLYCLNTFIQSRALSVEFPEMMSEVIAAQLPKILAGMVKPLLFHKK
Briefly: Displacement of [3H]progesterone from human Progesterone receptor. The procedure, abridged: (§1)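 Human steroid receptor (PR, MR, AR, ERα) binding measured by radioligand displacement, with IC50s determined in duplicate. Values without a range come from a single experiment, and values with a range are geometric means of repeat experiments.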
Background: Loss of bound radioactivity is the signal in a displacement assay; it reports binding, not function.

The next test has as its target T2, Estrogen receptor (Homo sapiens, UniProt P03372).
T2 sequence (P03372 whole entry): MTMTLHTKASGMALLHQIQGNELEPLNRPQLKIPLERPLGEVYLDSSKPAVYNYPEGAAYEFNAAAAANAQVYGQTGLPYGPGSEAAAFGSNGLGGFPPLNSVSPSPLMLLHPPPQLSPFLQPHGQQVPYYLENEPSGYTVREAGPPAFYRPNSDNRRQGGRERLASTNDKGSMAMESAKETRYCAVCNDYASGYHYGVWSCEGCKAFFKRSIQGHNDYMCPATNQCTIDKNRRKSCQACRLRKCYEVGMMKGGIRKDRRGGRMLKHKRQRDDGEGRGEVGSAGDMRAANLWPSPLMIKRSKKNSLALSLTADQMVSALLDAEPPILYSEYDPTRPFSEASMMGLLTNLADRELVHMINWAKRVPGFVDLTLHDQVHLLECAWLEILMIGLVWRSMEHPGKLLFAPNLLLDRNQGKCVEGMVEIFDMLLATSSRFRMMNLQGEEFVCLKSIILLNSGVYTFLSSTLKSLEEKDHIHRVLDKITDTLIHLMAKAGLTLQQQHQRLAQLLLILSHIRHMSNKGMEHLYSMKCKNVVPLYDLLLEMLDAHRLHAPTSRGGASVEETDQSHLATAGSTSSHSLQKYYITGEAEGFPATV
Briefly: Displacement of [3H]estradiol from human estrogen receptor alpha. An outline of the steps: as §1

The next test has as its target T3, Androgen receptor (Homo sapiens, UniProt P10275).
T3 sequence (P10275 whole entry): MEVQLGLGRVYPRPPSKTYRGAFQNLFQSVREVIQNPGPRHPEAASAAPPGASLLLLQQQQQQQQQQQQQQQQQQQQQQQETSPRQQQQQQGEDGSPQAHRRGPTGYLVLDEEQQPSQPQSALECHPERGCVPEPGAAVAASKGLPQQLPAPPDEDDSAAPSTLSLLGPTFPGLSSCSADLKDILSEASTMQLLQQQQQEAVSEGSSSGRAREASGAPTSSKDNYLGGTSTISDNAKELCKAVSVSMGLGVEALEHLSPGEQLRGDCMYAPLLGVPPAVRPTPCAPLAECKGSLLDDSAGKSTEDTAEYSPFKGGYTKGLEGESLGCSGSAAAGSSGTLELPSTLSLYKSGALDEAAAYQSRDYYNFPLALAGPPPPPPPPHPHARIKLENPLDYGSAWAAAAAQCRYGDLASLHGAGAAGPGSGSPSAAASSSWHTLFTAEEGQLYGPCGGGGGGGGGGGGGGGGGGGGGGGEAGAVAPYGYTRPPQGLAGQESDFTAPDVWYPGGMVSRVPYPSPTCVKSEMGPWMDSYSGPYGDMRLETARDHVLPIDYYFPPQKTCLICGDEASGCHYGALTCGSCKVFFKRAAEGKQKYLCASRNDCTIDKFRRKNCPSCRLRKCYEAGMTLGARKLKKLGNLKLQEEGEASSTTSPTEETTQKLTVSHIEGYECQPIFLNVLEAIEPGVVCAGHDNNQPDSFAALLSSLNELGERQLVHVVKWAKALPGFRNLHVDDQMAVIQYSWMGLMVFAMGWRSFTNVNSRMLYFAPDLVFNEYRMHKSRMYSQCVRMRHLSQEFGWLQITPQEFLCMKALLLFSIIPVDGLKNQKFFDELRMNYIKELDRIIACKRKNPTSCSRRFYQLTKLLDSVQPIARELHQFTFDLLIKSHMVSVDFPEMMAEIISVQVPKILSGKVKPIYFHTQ
As to the kind of experiment: Displacement of [3H]mibolerone from human Androgen receptor.

The IC50 is the concentration needed to halve the response being measured. A high value points to a need for much substance. For `COc1cccc2c1-c1ccc(NS(C)(=O)=O)cc1C(c1cccs1)O2` (stereo not given), the figures for the IC50 on Progesterone receptor, at Estrogen receptor and on Androgen receptor were 0.45 µM, over 10 µM and over 10 µM, respectively.

As for `COc1cccc2c1-c1ccc(NS(C)(=O)=O)cc1C(c1cccc(F)c1)O2` (stereo not given), the IC50 was 0.476 µM on Progesterone receptor, over 10 µM on Estrogen receptor and over 10 µM at Androgen receptor.

On to `COc1cccc2c1-c1ccc(NS(C)(=O)=O)cc1C(c1ccc(F)cc1)O2` (stereo not given), for which the IC50 was 1.16 µM at Progesterone receptor, over 1 µM on Estrogen receptor and over 10 µM at Androgen receptor.

In the case of `COc1cccc2c1-c1ccc(NS(C)(=O)=O)cc1C(c1ccc(C)cc1)O2` (stereo not given), the results for the IC50 on Progesterone receptor, at Estrogen receptor and on Androgen receptor were 0.673 µM, over 10 µM and over 10 µM, respectively.

For the molecule `CCOc1cccc2c1-c1ccc(NS(C)(=O)=O)cc1C(c1ccccc1)O2` (stereo not given), the results for the IC50 at Progesterone receptor, on Estrogen receptor and on Androgen receptor were 6.9 µM, over 10 µM and over 10 µM, respectively.

The values are drawn from ChEMBL document CHEMBL1147539, “Synthesis and biological evaluation of novel, selective, nonsteroidal glucocorticoid receptor antagonists” (Bioorg Med Chem Lett, 2004).
